Assay results published in ChEMBL document CHEMBL2346608, “New annelated thieno[2,3-e][1,2,3]triazolo[1,5-a]pyrimidines, with potent anticancer activity, designed through VLAK protocol” (2013).

Assays:
Assay type in all cases: functional
IGROV-1 = assay: Antiproliferative activity against human IGROV1 cells after 48 hrs by sulforhodamine B assay; conditions: IGROV-1, 48 h; for TGI: read-out: pTGI (converted)
Outline: (§1)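 Cells grown in RPMI 1640 with 5% FBS and 2 mM L-glutamine, plated at 5000–40,000 cells/well and preincubated 24 h at 37 °C, 5% CO2. Five drug concentrations (10-fold or ½-log dilutions from DMSO stocks) applied for 48 h. TCA-fixed (final 10% adherent, 16% suspension), SRB-stained, A515 read. Growth versus time-zero and control wells gave GI50, TGI, LC50.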

SK-MEL-2 = assay: Antiproliferative activity against human SK-MEL-2 cells after 48 hrs by sulforhodamine B assay; conditions: SK-MEL-2, 48 h; for TGI: read-out: pTGI (converted); outline: as §1
SR = assay: Antiproliferative activity against human SR cells after 48 hrs by sulforhodamine B assay; conditions: for TGI: read-out: pTGI (converted)
Outline: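 Cells in RPMI 1640 with 5% FBS and 2 mM L-glutamine were seeded at 5000–40,000/well according to doubling time and preincubated 24 h at 37 °C in 5% CO2. Time-zero plates were TCA-fixed when drug was added. Five 10-fold or ½-log dilutions from DMSO stocks were added for 48 h. After SRB staining, A515 was read and GI50 derived from [(Ti−Tz)/(C−Tz)]×100 = 50.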

BT-549 = assay: Antiproliferative activity against human BT549 cells after 48 hrs by sulforhodamine B assay; conditions: BT-549, 48 h; outline: as §1

Q: How did the GI50 (IGROV-1) turn out when `CN1CCN(CCCn2c(=O)c3sc4ncccc4c3n3nnc(-c4ccccc4)c23)CC1` was run?
A: The GI50 was 5.89 µM.

Q: And the LC50 (IGROV-1)?
A: Its LC50 is 32.4 µM.

Q: And the TGI (IGROV-1)?
A: The TGI was 13.8 µM.

Q: And the GI50 (SK-MEL-2)?
A: The GI50 was 8.71 µM.

Q: What about the LC50 (SK-MEL-2) of the same molecule?
A: Its LC50 is 31.6 µM.

Q: And the TGI (SK-MEL-2)?
A: Its TGI is 16.6 µM.

Q: What about the GI50 (SR) of the same molecule?
A: The GI50 was 1.1 µM.

Q: What about the LC50 (50% lethal concentration) (SR) of the same molecule?
A: The LC50 (50% lethal concentration) was 12 µM.

Q: And the TGI (SR)?
A: The TGI was 2.57 µM.

Q: Which GI50 (IGROV-1) does the source give for `O=C(CCCn1c(=O)c2sc3ncccc3c2n2nnc(-c3ccccc3)c12)NCCc1c[nH]cn1` here?
A: The GI50 was 9.55 µM.

Q: What about the LC50 (IGROV-1) of the same molecule?
A: The LC50 was 75.9 µM.

Q: What about the TGI (IGROV-1) of the same molecule?
A: Its TGI is 27.5 µM.

Q: What about the GI50 (SK-MEL-2) of the same molecule?
A: Its GI50 is 17.8 µM.

Q: And the LC50 (SK-MEL-2)?
A: Its LC50 is 85.1 µM.

Q: And the TGI (SK-MEL-2)?
A: The TGI was 38.9 µM.

Q: And the GI50 (SR)?
A: The GI50 was 2.51 µM.

Q: What about the LC50 (50% lethal concentration) (SR) of the same molecule?
A: The LC50 (50% lethal concentration) was greater than 100 µM.

Q: What about the TGI (SR) of the same molecule?
A: The TGI was 6.17 µM.

Q: Which results are given for `O=C(CCCn1c(=O)c2sc3ccccc3c2n2nnc(-c3ccccc3)c12)NCCc1c[nH]cn1`?
A: GI50 (BT-549): 17.4 µM; CC50 (BT-549; read-out: pLC50 (the source's name) (converted)): > 100 µM; TGI (BT-549; read-out: pTGI (converted)): 41.7 µM
